Activity calls are given as the source filed them. The calls are words filed in the database; no cut-off is given here.
Experiments:
[1] = target: T1, Toll-like receptor 9 (Mus musculus) (UniProt Q9EQU3); assay: Activation of mouse TLR9 expressed in HEK293 assessed as induction of NF-kappaB activity reporter gene assay; type: cell-based
T1 sequence (whole entry): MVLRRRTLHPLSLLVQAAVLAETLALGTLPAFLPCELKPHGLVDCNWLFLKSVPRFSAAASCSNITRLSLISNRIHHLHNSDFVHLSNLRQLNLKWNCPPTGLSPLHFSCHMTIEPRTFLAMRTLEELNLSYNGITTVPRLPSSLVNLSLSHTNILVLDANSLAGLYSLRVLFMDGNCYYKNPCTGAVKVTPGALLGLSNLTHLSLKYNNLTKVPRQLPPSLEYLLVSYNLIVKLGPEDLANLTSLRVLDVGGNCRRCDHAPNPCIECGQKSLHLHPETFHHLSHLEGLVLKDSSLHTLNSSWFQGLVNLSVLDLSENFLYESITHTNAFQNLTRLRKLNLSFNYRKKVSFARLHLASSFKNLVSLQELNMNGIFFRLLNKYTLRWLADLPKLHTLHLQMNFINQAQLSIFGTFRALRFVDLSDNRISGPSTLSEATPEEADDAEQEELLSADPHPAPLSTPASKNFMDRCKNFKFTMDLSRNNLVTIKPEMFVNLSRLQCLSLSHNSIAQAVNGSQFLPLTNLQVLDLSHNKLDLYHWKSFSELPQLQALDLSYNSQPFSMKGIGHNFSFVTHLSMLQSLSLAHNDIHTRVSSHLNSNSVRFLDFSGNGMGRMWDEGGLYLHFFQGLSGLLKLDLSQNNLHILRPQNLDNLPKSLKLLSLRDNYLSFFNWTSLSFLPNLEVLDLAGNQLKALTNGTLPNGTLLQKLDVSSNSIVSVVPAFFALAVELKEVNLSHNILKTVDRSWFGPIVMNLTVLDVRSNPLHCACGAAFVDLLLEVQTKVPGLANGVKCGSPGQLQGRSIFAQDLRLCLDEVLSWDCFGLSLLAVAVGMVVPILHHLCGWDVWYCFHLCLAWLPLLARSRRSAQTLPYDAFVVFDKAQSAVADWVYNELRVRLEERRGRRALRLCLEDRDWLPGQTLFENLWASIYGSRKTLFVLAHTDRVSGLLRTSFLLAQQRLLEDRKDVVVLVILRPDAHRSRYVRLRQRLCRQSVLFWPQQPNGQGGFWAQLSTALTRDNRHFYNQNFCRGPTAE

[2] = tested on: PBMC; assay: Immunomodulatory activity in human PBMC assessed as induction of IL12 at 100 ug/ml after 24 hrs; type: functional, cell-based
In short: (§1)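 Human PBMCs plated at 5 × 10^6 cells/mL; compounds dissolved in PBS added at various concentrations, 37 °C for 24 h. Supernatant cytokines/chemokines quantified with human Luminex multiplex kit.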

[3] = tested on: Splenocyte; assay: Immunomodulatory activity in C57BL/6 mouse splenocytes bearing TLR7 receptor assessed as IL6 release at 100 ug/ml after 24 hrs by ELISA; type: functional, cell-based
In short: (§2)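 C57BL/6 splenocytes in RPMI 1640 with 10% FBS, penicillin/streptomycin, 2 mM L-glutamine, plated at 5 × 10^6 cells/mL; compounds in PBS added, 37 °C for 24 h. Supernatant IL-12 and IL-6 by ELISA; representative of three independent experiments.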

[4] = tested on: PBMC; assay: Immunomodulatory activity in human PBMC assessed as induction of IFN-alpha at 100 ug/ml after 24 hrs
[5] = organism: Homo sapiens; assay: Ratio of human TLR7 activity to human TLR8 activity
In short: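 TLR7/TLR8 ratio computed from fold NF-κB (SEAP reporter) activation in HEK293 cells stably expressing human TLR7 versus TLR8, compounds at 50 μg/mL, 18 h exposure; representative of three independent experiments.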

[6] = target: Toll-like receptor 3 (Homo sapiens) (UniProt O15455); assay: Activation of human TLR3 expressed in HEK293 assessed as induction of NF-kappaB activity reporter gene assay; type: cell-based
Chain of Toll-like receptor 3 (Homo sapiens) (O15455 whole entry): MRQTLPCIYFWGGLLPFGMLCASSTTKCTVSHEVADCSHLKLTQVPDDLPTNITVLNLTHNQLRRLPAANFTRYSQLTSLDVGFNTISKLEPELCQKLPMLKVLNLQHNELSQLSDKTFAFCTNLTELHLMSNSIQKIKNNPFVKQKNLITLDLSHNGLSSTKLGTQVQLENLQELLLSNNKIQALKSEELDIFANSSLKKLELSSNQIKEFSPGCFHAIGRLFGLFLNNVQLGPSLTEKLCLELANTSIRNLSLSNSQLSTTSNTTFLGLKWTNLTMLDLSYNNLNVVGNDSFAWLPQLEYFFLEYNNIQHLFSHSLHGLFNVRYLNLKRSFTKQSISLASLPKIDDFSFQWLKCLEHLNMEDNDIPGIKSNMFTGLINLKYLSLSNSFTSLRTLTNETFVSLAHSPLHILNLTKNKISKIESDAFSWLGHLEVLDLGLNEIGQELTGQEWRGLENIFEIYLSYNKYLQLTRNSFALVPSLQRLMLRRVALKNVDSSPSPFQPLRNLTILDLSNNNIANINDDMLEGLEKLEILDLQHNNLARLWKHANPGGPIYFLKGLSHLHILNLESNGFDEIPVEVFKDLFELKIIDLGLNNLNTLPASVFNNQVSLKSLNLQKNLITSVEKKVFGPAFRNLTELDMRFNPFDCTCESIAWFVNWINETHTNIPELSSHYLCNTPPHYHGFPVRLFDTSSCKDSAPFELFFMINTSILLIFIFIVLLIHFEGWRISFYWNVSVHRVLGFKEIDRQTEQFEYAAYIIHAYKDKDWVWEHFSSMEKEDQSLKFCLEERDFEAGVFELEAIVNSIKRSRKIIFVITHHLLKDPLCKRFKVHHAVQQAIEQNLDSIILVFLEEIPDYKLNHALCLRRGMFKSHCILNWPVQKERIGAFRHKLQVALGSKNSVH

[7] = target: T2, Toll-like receptor 7 (Homo sapiens) (UniProt Q9NYK1); assay: Activation of human TLR7 expressed in HEK293XL assessed as fold induction of NF-kappaB activity at 50 ug/ml after 18 hrs by reporter gene assay relative to control
T2 sequence (whole entry): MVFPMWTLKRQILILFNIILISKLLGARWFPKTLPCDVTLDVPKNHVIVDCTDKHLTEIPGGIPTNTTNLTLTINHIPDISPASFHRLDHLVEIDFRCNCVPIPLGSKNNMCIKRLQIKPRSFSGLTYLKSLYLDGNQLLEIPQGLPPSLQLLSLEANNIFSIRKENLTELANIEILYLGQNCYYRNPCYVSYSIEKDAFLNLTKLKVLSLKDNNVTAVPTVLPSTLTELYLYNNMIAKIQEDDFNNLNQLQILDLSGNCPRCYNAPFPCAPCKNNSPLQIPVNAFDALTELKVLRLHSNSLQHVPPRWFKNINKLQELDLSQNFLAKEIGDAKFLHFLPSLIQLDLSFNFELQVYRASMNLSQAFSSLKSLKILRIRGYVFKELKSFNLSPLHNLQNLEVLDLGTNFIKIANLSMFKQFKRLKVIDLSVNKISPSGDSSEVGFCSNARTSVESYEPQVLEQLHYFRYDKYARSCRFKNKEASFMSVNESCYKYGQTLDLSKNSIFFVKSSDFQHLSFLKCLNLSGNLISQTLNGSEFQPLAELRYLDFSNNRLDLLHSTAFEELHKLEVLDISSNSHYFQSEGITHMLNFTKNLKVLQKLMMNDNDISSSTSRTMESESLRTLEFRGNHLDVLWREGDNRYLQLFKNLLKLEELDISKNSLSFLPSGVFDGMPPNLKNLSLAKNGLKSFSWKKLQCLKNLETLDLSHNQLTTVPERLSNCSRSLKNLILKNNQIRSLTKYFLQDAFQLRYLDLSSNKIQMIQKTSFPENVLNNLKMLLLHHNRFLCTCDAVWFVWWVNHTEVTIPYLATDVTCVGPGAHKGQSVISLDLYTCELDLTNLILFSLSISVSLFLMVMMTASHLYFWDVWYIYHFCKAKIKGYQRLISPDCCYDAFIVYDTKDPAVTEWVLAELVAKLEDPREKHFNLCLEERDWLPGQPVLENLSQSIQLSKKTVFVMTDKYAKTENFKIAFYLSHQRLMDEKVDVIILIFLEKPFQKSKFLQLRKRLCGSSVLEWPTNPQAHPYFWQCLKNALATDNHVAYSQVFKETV
In short: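 HEK293 cells stably expressing human TLR7 or TLR8, transiently transfected with SEAP reporter plasmid; medium replaced, SIMRA compounds added, 18 h incubation. Supernatant SEAP measured by QuantiBlue; expressed as fold increase in NF-κB activity over PBS control. Tabulated data at 50 μg/mL, representative of three independent experiments.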

[8] = tested on: Splenocyte; assay: Immunomodulatory activity in C57BL/6 mouse splenocytes bearing TLR7 receptor assessed as IL12 release at 100 ug/ml after 24 hrs by ELISA; type: functional, cell-based; in short: as §2
[9] = tested on: PBMC; assay: Immunomodulatory activity in human PBMC assessed as induction of TNFalpha at 100 ug/ml after 24 hrs; type: functional, cell-based; in short: as §1

| Activity [1] | Activity [3] | Ratio [5] | Activity [6] | fold change (FC) [7] | Activity [8] | Compound | Activity [2] | IFN-alpha [4] | Activity [9] |
| --- | --- | --- | --- | --- | --- | --- | --- | --- | --- |
| inactive | Active | 13.4 | inactive | 26.8 | Active | Nc1ccn([C@@H]2O[C@H](COP(=O)(S)O[C@H]3[C@@H](O)[C@H](n4cnc5c(N)ncnc54)O[C@@H]3CO)[C@@H](OP(=O)(S)OC[C@H]3O[C@@H](n4ccc5c(=O)[nH]c(N)nc54)[C@H](O)[C@@H]3OP(=O)(S)OC[C@H]3O[C@@H](n4ccc(=O)[nH]c4=O)[C@H](O)[C@@H]3OP(=O)(S)OC[C@H]3O[C@@H](n4ccc5c(=O)[nH]c(N)nc54)[C@H](O)[C@@H]3OP(=O)(S)OC[C@H]3O[C@@H](n4cnc5c(N)nc(N)nc54)[C@H](O)[C@@H]3OP(=O)(S)OC[C@H]3O[C@@H](n4cnc5c(N)ncnc54)[C@H](O)[C@@H]3OP(=O)(S)OC[C@H]3O[C@@H](n4ccc5c(=O)[nH]c(N)nc54)[C@H](O)[C@@H]3OP(=O)(S)OC[C@H]3O[C@@H](n4ccc(N)nc4=O)[C@H](O)[C@@H]3OP(=O)(S)OC[C@H]3O[C@@H](n4ccc(=O)[nH]c4=O)[C@H](O)[C@@H]3OP(=O)(S)OC[C@H]3O[C@@H](n4ccc(=O)[nH]c4=O)[C@H](O)[C@@H]3OP(=O)(S)OCC(O)COP(=O)(S)O[C@H]3[C@@H](O)[C@H](n4ccc(=O)[nH]c4=O)O[C@@H]3COP(=O)(S)O[C@H]3[C@@H](O)[C@H](n4ccc(=O)[nH]c4=O)O[C@@H]3COP(=O)(S)O[C@H]3[C@@H](O)[C@H](n4ccc(N)nc4=O)O[C@@H]3COP(=O)(S)O[C@H]3[C@@H](O)[C@H](n4ccc5c(=O)[nH]c(N)nc54)O[C@@H]3COP(=O)(S)O[C@H]3[C@@H](O)[C@H](n4cnc5c(N)nc(N)nc54)O[C@@H]3COP(=O)(S)O[C@H]3[C@@H](O)[C@H](n4cnc5c(N)nc(N)nc54)O[C@@H]3COP(=O)(S)O[C@H]3[C@@H](O)[C@H](n4ccc5c(=O)[nH]c(N)nc54)O[C@@H]3COP(=O)(S)O[C@H]3[C@@H](O)[C@H](n4ccc(=O)[nH]c4=O)O[C@@H]3COP(=O)(S)O[C@H]3[C@@H](O)[C@H](n4ccc5c(=O)[nH]c(N)nc54)O[C@@H]3COP(=O)(S)O[C@H]3[C@@H](O)[C@H](n4ccc(N)nc4=O)O[C@@H]3COP(=O)(S)O[C@H]3[C@@H](O)[C@H](n4cnc5c(N)ncnc54)O[C@@H]3CO)[C@H]2O)c(=O)n1 (stereo partly drawn) | 864 pg/mL | 123 pg/mL | 165 pg/mL |
| inactive | Active | 29.5 | inactive | 29.5 | Active | Nc1ccn([C@@H]2O[C@H](COP(=O)(S)O[C@H]3[C@@H](O)[C@H](n4cnc5c(N)ncnc54)O[C@@H]3COP(=O)(S)O[C@H]3[C@@H](O)[C@H](n4cnc5c(N)ncnc54)O[C@@H]3CO)[C@@H](OP(=O)(S)OC[C@H]3O[C@@H](n4ccc(=O)[nH]c4=O)[C@H](O)[C@@H]3OP(=O)(S)OC[C@H]3O[C@@H](n4ccc5c(=O)[nH]c(N)nc54)[C@H](O)[C@@H]3OP(=O)(S)OC[C@H]3O[C@@H](n4cnc5c(N)ncnc54)[C@H](O)[C@@H]3OP(=O)(S)OC[C@H]3O[C@@H](n4cnc5c(N)ncnc54)[C@H](O)[C@@H]3OP(=O)(S)OC[C@H]3O[C@@H](n4ccc5c(=O)[nH]c(N)nc54)[C@H](O)[C@@H]3OP(=O)(S)OC[C@H]3O[C@@H](n4ccc(N)nc4=O)[C@H](O)[C@@H]3OP(=O)(S)OC[C@H]3O[C@@H](n4ccc(=O)[nH]c4=O)[C@H](O)[C@@H]3OP(=O)(S)OC[C@H]3O[C@@H](n4ccc(=O)[nH]c4=O)[C@H](O)[C@@H]3OP(=O)(S)OCC(O)COP(=O)(S)O[C@H]3[C@@H](O)[C@H](n4ccc(=O)[nH]c4=O)O[C@@H]3COP(=O)(S)O[C@H]3[C@@H](O)[C@H](n4ccc(=O)[nH]c4=O)O[C@@H]3COP(=O)(S)O[C@H]3[C@@H](O)[C@H](n4ccc(N)nc4=O)O[C@@H]3COP(=O)(S)O[C@H]3[C@@H](O)[C@H](n4ccc5c(=O)[nH]c(N)nc54)O[C@@H]3COP(=O)(S)O[C@H]3[C@@H](O)[C@H](n4cnc5c(N)ncnc54)O[C@@H]3COP(=O)(S)O[C@H]3[C@@H](O)[C@H](n4cnc5c(N)ncnc54)O[C@@H]3COP(=O)(S)O[C@H]3[C@@H](O)[C@H](n4ccc5c(=O)[nH]c(N)nc54)O[C@@H]3COP(=O)(S)O[C@H]3[C@@H](O)[C@H](n4ccc(=O)[nH]c4=O)O[C@@H]3COP(=O)(S)O[C@H]3[C@@H](O)[C@H](n4ccc(N)nc4=O)O[C@@H]3COP(=O)(S)O[C@H]3[C@@H](O)[C@H](n4cnc5c(N)ncnc54)O[C@@H]3COP(=O)(S)O[C@H]3[C@@H](O)[C@H](n4cnc5c(N)ncnc54)O[C@@H]3CO)[C@H]2O)c(=O)n1 (stereo partly drawn) | 260 pg/mL | 84.5 pg/mL | 7.5 pg/mL |

— ChEMBL document CHEMBL1154352, “Toll-like receptor 7 selective synthetic oligoribonucleotide agonists: synthesis and structure-activity relationship studies” (J Med Chem, 2009)
